Reference: PMC12443483 (Journal of the American Chemical Society, 2025)
Values joined by “and” are separate entries in the source; they are usually repeats but may differ in a detail not shown here. Identical values can stand only once.

Tests used:
[1] = Photophysical characterization by absorption and fluorescence spectroscopy; format: physicochemical; conditions: for Absorbance λabs (maximum absorption wavelength) / Emission λem (maximum emission wavelength) / ε (molar absorption coefficient at maximum absorption wavelength): 25 μM probe in CH3CN/PBS pH 7.4; for Stokes Shift: difference between λabs and λem, CH3CN/PBS pH 7.4
Method in brief: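 Probe at 25 μM final in CH3CN/PBS (50:50 v/v), pH 7.4. Absorption and emission spectra were recorded, with excitation at each probe's absorption maximum. ε was taken at the absorption maximum, and Stokes shift as the absorption–emission maximum difference. Quantum yield (error limit ±5) was measured in this mixture and also in CH3CN.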

[2] = Polarity sensitivity: emission across solvents with varying dielectric constants; format: physicochemical; conditions: for Emission wavelength range (solvatochromism): depending on solvent polarity; for Polarity sensitivity: λem versus solvent dielectric constant
[3] = Viscosity sensitivity: fluorescence in ethylene glycol/glycerol mixtures; format: physicochemical; conditions: EG/G mixtures 16 to 851 cP; for Viscosity sensitivity χ2: second-order polynomial regression, 25 μM probe
Method in brief: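 Fluorescence was measured in ethylene glycol/glycerol mixtures spanning 16–851 cP; the two solvents were chosen for closely matched dielectric constants, to minimise polarity effects. χ2 was derived from second-order polynomial regression of intensity against viscosity.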

[4] = Temperature dependence of fluorescence in methanol/glycerol mixtures; format: physicochemical
Method in brief: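 Fluorescence of 25 μM probe was measured in methanol/glycerol mixtures of varying viscosity at 25 and 42 °C. Fluorescence fold change was plotted against viscosity.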

[5] = molecular target: T1, αS fibrils (Homo sapiens, UniProt P37840); assay: Turn-on fluorescence upon binding to αS fibrils; conditions: for Brightness increase upon binding to αS fibrils / Emission wavelength upon binding to αS fibrils: 10 μM probe, 50 μM αS fibrils; for Fluorescence lifetime (τ) upon binding to αS fibrils: bound to αS fibrils
Method in brief: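 Emission spectra of 10 μM probe were recorded with 50 μM αS monomer or fibrils. Samples were also photographed under a 365 nm hand-held UV lamp.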

[6] = molecular target: T1, αS fibrils; assay: Binding affinity; conditions: for Kd: read-out: Dissociation constant (Kd), probe 10 nM–10 μM with 100 μM αS fibrils
[7] = test system: tau fibrils; assay: Amyloid selectivity: turn-on with αS fibrils relative to tau fibrils; format: binding; conditions: 1 μM probe
[8] = test system: Aβ1–42 fibrils; assay: Amyloid selectivity: turn-on with αS fibrils relative to Aβ1–42 fibrils; format: binding; conditions: 1 μM probe
[9] = molecular target: T1, αS fibrils; assay: Competition binding studies with ThT, Ex6 and BF2846 on αS fibrils; conditions: for Competition with ThT: some ThT emission remained at saturating concentrations
[10] = molecular target: T1, αS fibrils; assay: Concentration-dependent binding λem and local dielectric constant on αS fibrils; conditions: for Dielectric constant of local environment of probe bound to αS fibrils: calculated from fits of λem in solvents, 581 nm for 3c, 617 nm for 4a
[11] = molecular target: PDD-derived AFs (Homo sapiens, UniProt P37840); assay: Fluorescence with amplified fibrils; format: binding; conditions: 1 μM probe, 1 μM AFs, average of three PDD patients
Method in brief: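 Probe (1 μM) was mixed with amplified fibrils (1 μM) or brain lysates from three PDD patients, and the averages are shown. Ex/Em was set per probe: 463/580 or 484/620 nm, with ThT reference at 450/482 nm. Fold change is after subtracting free probe fluorescence in PBS. Error bars are SD of 3 measurements.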

[12] = molecular target: αS (Homo sapiens, UniProt P37840); assay: Monitoring αS aggregation over prolonged agitation; format: biochemical; conditions: PBS buffer, 37 °C; for Detection of early αS aggregation species (misfolding, oligomers/protofibrils): 0–40 hours
[13] = molecular target: αS monomer (Homo sapiens, UniProt P37840); assay: Fluorescence with TMAO-induced αS misfolding/oligomers; format: biochemical
Method in brief: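 Monomeric αS (50 μM) was exposed to trimethylamine N-oxide at 2, 4 or 6 M to induce misfolding or oligomers, then probe fluorescence was read. Fold change is relative to free probe in Tris buffer containing the same TMAO concentration.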

[14] = test system: αS/pLK condensates; assay: CLSM staining of αS/pLK LLPS condensates relative to αS fibrils; conditions: αS 100 μM / pLK 0.25 mg/mL, LLPS buffer
Method in brief: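 Condensates of αS (100 μM) and poly-L-lysine (0.25 mg/mL), doped with 5% Acd-labelled αS (position 94) and 5% FITC-poly-L-lysine, stained and imaged by confocal microscopy. Channels: Acd 430–480 nm (Ex 405 nm); FITC 500–540 nm; probe Ex 561 nm, Em 570–620 or 630–680 nm. Probe intensity in condensates was divided by that with αS fibrils. Buffer: HEPES/NaCl/TCEP pH 7.4 with 15% PEG-8000, room temperature. SD of >3 measurements.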

[15] = test system: αS/Tau0N4R condensates; assay: CLSM staining of αS/tau condensates relative to αS fibrils; conditions: 80 μM αS / 40 μM tau, LLPS buffer
[16] = molecular target: Tau0N4R condensates (Homo sapiens, UniProt P10636); assay: CLSM staining of Tau0N4R condensates with and without αS; conditions: 40 μM Tau0N4R without αS, 630–680 nm channel
Method in brief: (§1)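 Confocal imaging of 40 μM Tau0N4R condensates, with or without 80 μM αS, doped with 5% AF488-labelled Tau0N4R. Buffer: 20 mM HEPES, 150 mM NaCl, 1 mM TCEP, pH 7.4, 15% PEG-8000, room temperature. Probe read at Ex 561 nm, Em 630–680 nm; AF488-tau at Ex 488 nm, Em 500–540 nm. Error bars are SD of >3 measurements.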

[17] = test system: Tau0N4R condensates; assay: as above; conditions: 40 μM Tau0N4R with or without 80 μM αS
Method in brief: as §1

[18] = 2 M TMAO, 50 μM αS monomer, 10 μM probe
[19] = 4 M TMAO, 50 μM αS monomer, 10 μM probe
[20] = 6 M TMAO, 50 μM αS monomer, 10 μM probe

Sequence of Tau0N4R condensates (Homo sapiens, UniProt P10636) (P10636 2-383 isoform P10636-6): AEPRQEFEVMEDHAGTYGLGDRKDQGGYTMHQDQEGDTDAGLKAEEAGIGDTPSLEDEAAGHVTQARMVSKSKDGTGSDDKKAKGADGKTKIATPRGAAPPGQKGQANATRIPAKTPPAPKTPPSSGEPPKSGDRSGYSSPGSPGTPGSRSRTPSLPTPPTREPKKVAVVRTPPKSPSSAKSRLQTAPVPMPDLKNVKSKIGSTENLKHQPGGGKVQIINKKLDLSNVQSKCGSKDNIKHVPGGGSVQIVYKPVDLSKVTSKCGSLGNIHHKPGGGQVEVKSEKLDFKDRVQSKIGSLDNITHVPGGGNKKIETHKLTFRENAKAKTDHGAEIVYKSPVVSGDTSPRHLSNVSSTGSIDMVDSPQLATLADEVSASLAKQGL

| Compound | Absorbance λabs (maximum absorption wavelength) [1] | Emission λem (maximum emission wavelength) [1] | ε (molar absorption coefficient at maximum absorption wavelength) [1] | Fluorescence QY ([1]; CH3CN/PBS pH 7.4, 25 μM) | Stokes Shift [1] | Fluorescence QY ([1]; in CH3CN) | Emission wavelength range (solvatochromism) [2] | Polarity sensitivity [2] | Fluorescence intensity change with viscosity [3] | Viscosity sensitivity χ2 [3] | Fluorescence change between 25 °C and 42 °C [4] | Brightness increase upon binding to αS fibrils [5] | Emission wavelength upon binding to αS fibrils [5] | Fluorescence lifetime (τ) upon binding to αS fibrils [5] | Kd [6] | Fluorescence with PDD-derived AFs compared to unamplified lysate [11] | Turn-on for αS fibrils relative to tau fibrils [7] | Turn-on for αS fibrils relative to Aβ1–42 fibrils [8] | Staining efficiency: probe intensity ratio αS/pLK condensates to αS fibrils [14] | Staining: probe intensity ratio αS/Tau condensates to αS fibrils [15] | further results |
| --- | --- | --- | --- | --- | --- | --- | --- | --- | --- | --- | --- | --- | --- | --- | --- | --- | --- | --- | --- | --- | --- |
| Cc1c(C)n2c(/C=C/c3ccc(N(C)C)cc3)c(C)c(=O)n2c1=O [3c] | 418 nm | 604 nm | 30400 M⁻¹ cm⁻¹ | 0.5% | 186 nm | 7.3 ± 0.3% and 7.3% | – | 32.1 | 3.82 fold | 0.6 ×10^−3 | 2.48 fold | 476 fold | 580 nm | 2.27 ns | 1450 ± 430 nM | 2.4 fold | 2.8 fold | 5.2 fold | 0.68 fold | 0.37 fold | Displacement of probe fluorescence by BF2846 (Site B binder) [9]: partially displaced; Displacement of probe fluorescence by Ex6 (Site A binder) [9]: not displaced; Competition with ThT [9]: competed with the promiscuous binder ThT; λem as probe concentration increased ([10]; bound to αS fibrils): 575 to 581 nm; λem shift as concentration increased ([10]; bound to αS fibrils): 6 nm; Dielectric constant of local environment of probe bound to αS fibrils [10]: 35.9; Detection of early αS aggregation species (misfolding, oligomers/protofibrils) [12]: unable to detect changes within 20 h; λem with αS/TMAO ([13]; 4 M TMAO): 566 nm; λem with αS/TMAO ([13]; 6 M TMAO): 560 nm |
| Cc1ccc2c(c1)sc(-c1ccc(N(C)C)cc1)[n+]2C [ThT, Thioflavin-T, reference compound] | – | – | – | – | – | – | – | – | – | – | – | – | – | – | – | failed to distinguish AFs from lysate | – | – | 0.15 fold | 0.34 fold | Detection of early αS aggregation species (misfolding, oligomers/protofibrils) [12]: only tracking mature fibrils |
| Cc1c(C)n2c(/C=C/c3ccc(N)cc3)c(C)c(=O)n2c1=O [3a] | 385 nm | 583 nm | 30800 M⁻¹ cm⁻¹ | 0.7% | 198 nm | 1.5% | – | 26.7 | 5.4 fold | 1.0 ×10^−3 | 2.14 fold | – | – | – | – | – | – | – | – | – | – |

Second part, led by results:

| Absorbance λabs (maximum absorption wavelength) [1] | Emission λem (maximum emission wavelength) [1] | ε (molar absorption coefficient at maximum absorption wavelength) [1] | Fluorescence QY ([1]; CH3CN/PBS pH 7.4, 25 μM) | Stokes Shift [1] | Fluorescence QY ([1]; in CH3CN) | Emission wavelength range (solvatochromism) [2] | Polarity sensitivity [2] | Fluorescence intensity change with viscosity [3] | Viscosity sensitivity χ2 [3] | Fluorescence change between 25 °C and 42 °C [4] | Brightness increase upon binding to αS fibrils [5] | Emission wavelength upon binding to αS fibrils [5] | Fluorescence lifetime (τ) upon binding to αS fibrils [5] | Kd [6] | Fluorescence with PDD-derived AFs compared to unamplified lysate [11] | Compound | Turn-on for αS fibrils relative to tau fibrils [7] | Turn-on for αS fibrils relative to Aβ1–42 fibrils [8] | Staining efficiency: probe intensity ratio αS/pLK condensates to αS fibrils [14] | Staining: probe intensity ratio αS/Tau condensates to αS fibrils [15] | further results |
| --- | --- | --- | --- | --- | --- | --- | --- | --- | --- | --- | --- | --- | --- | --- | --- | --- | --- | --- | --- | --- | --- |
| 399 nm | 591 nm | 26400 M⁻¹ cm⁻¹ | 0.5% | 192 nm | 2.0% | 486–640 nm | 30.7 | 4.68 fold | 0.7 ×10^−3 | – | – | – | – | – | – | CNc1ccc(/C=C/c2c(C)c(=O)n3c(=O)c(C)c(C)n23)cc1 [3b] | – | – | – | – | – |
| 436 nm | 640 nm | 36700 M⁻¹ cm⁻¹ | 0.6% | 204 nm | 13.5% | 486–640 nm | ~ 31.5 | around 3 fold | – | – | 383 fold | 620 nm | 1.27 ns | 420 ± 250 nM | 2.6 fold | Cc1c(C)n2c(/C=C/C=C/c3ccc(N(C)C)cc3)c(C)c(=O)n2c1=O [4a] | 11 fold | 15 fold | 1.11 fold | 1.12 fold | λem shift ([2]; across solvents with dielectric constants from 2.38 to 8.93): 64 nm; Affinity relative to 3c ([6]; Kd ratio 3c/4a): 3.5 times; Displacement of probe fluorescence by BF2846 (Site B binder) [9]: not affected; Displacement of probe fluorescence by Ex6 (Site A binder) [9]: not affected; Competition with ThT [9]: competed with the promiscuous binder ThT; λem as probe concentration increased ([10]; bound to αS fibrils): 617 to 618 nm; Dielectric constant of local environment of probe bound to αS fibrils [10]: 27.6; Increase in fluorescence intensity within 20 hours of αS aggregation ([12]; agitation): 15 fold; λem with αS/TMAO ([13]; 2 M TMAO): 604 nm; Sensitivity (turn-on) relative to 3c [13, 18]: 2.2 fold; Sensitivity (turn-on) relative to ThT [13, 18]: 3.1 fold; λem with αS/TMAO ([13]; 4 M TMAO): 606 nm; Sensitivity (turn-on) relative to 3c [13, 19]: 2.9 fold; Sensitivity (turn-on) relative to ThT [13, 19]: 5.2 fold; λem with αS/TMAO ([13]; 6 M TMAO): 601 nm; Turn-on relative to 2a (so in the source) [13, 20]: 1.2 fold; Turn-on relative to ThT [13, 20]: 1.5 fold; Staining of tau-only condensates [16]: minimal staining; Fluorescence in αS-containing tau condensates compared to tau-only condensates [17]: 3.8 fold |
